Experimental data: PubChem BioAssay AID493237 (Broad Institute, 2011)
“And” between values parts separate entries of the source, which are not always exact repeats. Equal entries are not always repeated. The source made the active and inactive calls.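 Rule for the calls: active = fitted curve reaching 40% activation at a concentration no higher than the top valid dose tested; inconclusive = flat curve between 30 and 70% activation, or poor fit; inactive = the rest, including opposite-direction effects.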

Legend:
[1] = system: U2OS HRE-luciferase reporter, iron condition, luminescence; test: HRE-luciferase activation in iron medium, dose response, mechanism study for HIF pathway activator project, cell-based, U2OS, luminescence, dry powder, set 2 (AID 493237)
Outline: (§1)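 System: human U2OS osteosarcoma cells with stable 3×HRE-driven luciferase reporter / Also added: ferric nitrate at 50 µM final, added before compound / Times: 24 h pre-dosing growth, 24 h compound exposure, 37 °C / Technique: luciferase luminescence with Steady-Glo reagent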

[2] = as above; conditions: U2OS HRE-luciferase reporter, iron condition, luminescence; at 38 µM (top of the series)
Outline: as §1

SMILES: c1ccc(-c2nnc(-c3ccccn3)nc2N2CCN(c3ccncc3)CC2)cc1
- AC40 [1]: 22.9 µM

SMILES: OCCCNc1nc(-c2ccccn2)nnc1-c1ccccc1
- AC40 [1]: 23.9 µM

SMILES: Oc1ccc(CNC2CCc3ccccc32)c2cccnc12 (configuration not stated)
- activation [2]: -45.6% (inactive)

SMILES: Clc1cccc(CNc2nc(-c3ccccn3)nnc2-c2ccccc2)c1
- AC40 [1]: 11.6 µM

SMILES: O=C(NCCN1CCOCC1)c1cc(-c2ccccc2)on1
- AC40 [1]: 9.15 µM

SMILES: O=C(Nc1cnc2ccccc2c1)c1cc(-c2ccccc2)on1
- activation [2]: 14% (inactive)

SMILES: CC(C)(C)CCNC(=O)c1cc(-c2ccccc2)on1
- AC40 [1]: 8.89 µM

SMILES: CC(C)(C)c1ccc(CNc2nc(-c3ccccn3)nnc2-c2ccccc2)cc1
- AC40 [1]: 20.6 µM

SMILES: OCC1CCN(Cc2ccc(O)c3ncccc23)CC1
- activation [2]: -24% (inactive)

SMILES: c1ccc(-c2ccc(CNc3nc(-c4ccccn4)nnc3-c3ccccc3)cc2)cc1
- AC40 [1]: 9.52 µM

SMILES: CC(C)(C)OC(=O)N1CCN(Cc2ccc(O)c3ncccc23)CC1
- activation [2]: -18.7% (inactive)

SMILES: O=C(NCc1ccccc1)c1cc(-c2ccccc2)on1
- AC40 [1]: > 38 µM (inactive)

SMILES: CCCCNC(=O)c1cc(-c2ccccc2)on1
- AC40 [1]: 3.76 µM

SMILES: Cc1ccc(CNc2nc(-c3ccccn3)nnc2-c2ccccc2)cc1C
- AC40 [1]: 6.44 µM

SMILES: Cc1ccc(NC(=O)c2cc(-c3ccccc3)on2)cn1
- activation [2]: -0.441% (inactive)

SMILES: c1ccc(CNc2nc(-c3ccccn3)nnc2-c2ccccc2)cc1
- AC40 [1]: 9.31 µM

SMILES: C[C@@H](Nc1nc(-c2ccccn2)nnc1-c1ccccc1)C1CCCCC1
- AC40 [1]: 7.81 µM

SMILES: O=C(c1cc(-c2ccccc2)on1)N1CCC(N2CCOCC2)CC1
- activation [2]: -12.6% (inactive)

SMILES: c1ccc(-c2nnc(-c3ccccn3)nc2NCCCN2CCOCC2)cc1
- AC40 [1]: 26.1 µM

SMILES: Oc1ccc(CNC2Cc3ccccc3C2)c2cccnc12
- activation [2]: -38.8% (inactive)

SMILES: c1ccc(-c2nnc(-c3ccccn3)nc2Nc2cnc3ccccc3n2)cc1
- AC40 [1]: 24.8 µM

SMILES: c1ccc(-c2nnc(-c3ccccn3)nc2NCC2CCCCC2)cc1
- AC40 [1]: 9.8 µM

SMILES: O=C(c1cc(-c2ccccc2)on1)N1CCN(c2ccncc2)CC1
- activation [2]: -11.7% (inactive)

SMILES: O=C(NCCN1CCCCC1)c1cc(-c2ccccc2)on1
- activation [2]: 15.3% (inactive)

SMILES: COc1ccc(CNc2nc(-c3ccccn3)nnc2-c2ccccc2)cc1
- AC40 [1]: 9.43 µM

SMILES: CN(C)CCNC(=O)c1cc(-c2ccccc2)on1
- activation [2]: 19.3% (inactive)

SMILES: c1ccc(-c2cccc(CNc3nc(-c4ccccn4)nnc3-c3ccccc3)c2)cc1
- AC40 [1]: 10.1 µM

SMILES: C[C@@H](Nc1nc(-c2ccccn2)nnc1-c1ccccc1)c1ccccc1
- AC40 [1]: 8.05 µM

SMILES: Oc1ccc(CN2CCC(Cc3ccccc3)CC2)c2cccnc12
- activation [2]: -17.9% (inactive)

SMILES: O=C(NCCCCO)c1cc(-c2ccccc2)on1
- AC40 [1]: 1.29 µM

SMILES: c1ccc(-c2csc(Nc3nc(-c4ccccn4)nnc3-c3ccccc3)n2)cc1
- AC40 [1]: > 38 µM (inactive)

SMILES: C=CCNc1nc(-c2ccccn2)nnc1-c1ccccc1
- AC40 [1]: 26.5 µM

SMILES: CC1CN(Cc2ccc(O)c3ncccc23)CC(C)O1 (configuration not stated)
- activation [2]: -40% (inactive)

SMILES: c1ccc(-c2nnc(-c3ccccn3)nc2Nc2nc3ccccc3s2)cc1
- activation [2]: 21.8% (inactive)

SMILES: Cc1cccc(CNC(=O)c2cc(-c3ccccc3)on2)c1
- activation [2]: -17.5% (inactive)

SMILES: COc1ccccc1N1CCN(Cc2ccc(O)c3ncccc23)CC1
- activation [2]: -35.6% (inactive)

SMILES: c1ccc(-c2cnc(Nc3nc(-c4ccccn4)nnc3-c3ccccc3)s2)cc1
- activation [2]: 1.03% (inactive)

SMILES: O=C(c1cc(-c2ccccc2)on1)N1CCc2cccnc21
- activation [2]: -8.92% (inactive)

SMILES: O=C(NC1CCc2ccccc2C1)c1cc(-c2ccccc2)on1 (configuration not stated)
- activation [2]: -15.1% (inactive)

SMILES: O=C(c1cc(-c2ccccc2)on1)N1CCC(CO)CC1
- activation [2]: -15.4% (inactive)

SMILES: c1ccc(-c2nnc(-c3ccccn3)nc2N2CCC(c3ccccc3)C2)cc1 (configuration not stated)
- AC40 [1]: 18.7 µM

SMILES: Cc1ccccc1CNc1nc(-c2ccccn2)nnc1-c1ccccc1
- AC40 [1]: 7.8 µM

SMILES: c1ccc(-c2nnc(-c3ccccn3)nc2NCc2ccccn2)cc1
- AC40 [1]: 15.9 µM

SMILES: Cc1ccccc1CNC(=O)c1cc(-c2ccccc2)on1
- activation [2]: 15.4% (inactive)

SMILES: c1ccc(CCNc2nc(-c3ccccn3)nnc2-c2ccccc2)cc1
- AC40 [1]: 10.6 µM

SMILES: CN(C)c1nc(-c2ccccn2)nnc1-c1ccccc1
- AC40 [1]: 24.5 µM

SMILES: Cc1ccc(CNC(=O)c2cc(-c3ccccc3)on2)cc1
- activation [2]: -26.7% (inactive)

SMILES: Cc1cccc(Nc2nc(-c3ccccn3)nnc2-c2ccccc2)n1
- AC40 [1]: 27.2 µM

SMILES: CC(Nc1nc(-c2ccccn2)nnc1-c1ccccc1)c1ccccc1 (configuration not stated)
- AC40 [1]: 10.3 µM

SMILES: CC(C)(C)CCNc1nc(-c2ccccn2)nnc1-c1ccccc1
- AC40 [1]: 10.2 µM and 8.22 µM

SMILES: O=C(Nc1ccc2ccccc2n1)c1cc(-c2ccccc2)on1
- activation [2]: -19.3% (inactive)

SMILES: c1ccc(-c2nnc(-c3ccccn3)nc2NCc2cccnc2)cc1
- AC40 [1]: 25.9 µM

SMILES: O=C(Nc1nnc(-c2ccccc2)s1)c1cc(-c2ccccc2)on1
- activation [2]: 2.91% (inactive)

SMILES: O=C(NCCCn1ccnc1)c1cc(-c2ccccc2)on1
- AC40 [1]: 4.5 µM

SMILES: O=C(Nc1ncc(-c2ccccc2)o1)c1cc(-c2ccccc2)on1
- activation [2]: -19.3% (inactive)

SMILES: O=C(Nc1nc2ccccc2s1)c1cc(-c2ccccc2)on1
- activation [2]: 9.12% (inactive)

SMILES: Cn1c(-c2ccccc2)cnc1Nc1nc(-c2ccccn2)nnc1-c1ccccc1
- activation [2]: 11.2% (inactive)

SMILES: CN1CCN(C(=O)c2cc(-c3ccccc3)on2)CC1
- activation [2]: -32.3% (inactive)

SMILES: Oc1ccc(CN2CCC3CCCCC3C2)c2cccnc12 (configuration not stated)
- activation [2]: -51.1% (inactive)

SMILES: O=C(Nc1nc(-c2ccccc2)cs1)c1cc(-c2ccccc2)on1
- activation [2]: -4.82% (inactive)

SMILES: O=C(NCC1CCCCC1)c1cc(-c2ccccc2)on1
- activation [2]: 21.9% (inactive)

SMILES: O=C(Nc1cn2ccccc2n1)c1cc(-c2ccccc2)on1
- activation [2]: -9.98% (inactive)

SMILES: Cn1c(NC(=O)c2cc(-c3ccccc3)on2)nc2ccccc21
- activation [2]: 7.37% (inactive)

SMILES: C[C@H](Nc1nc(-c2ccccn2)nnc1-c1ccccc1)C1CCCCC1
- AC40 [1]: 9.72 µM

SMILES: c1ccc(-c2nnc(-c3ccccn3)nc2N2CCC(C3CCCCC3)C2)cc1 (configuration not stated)
- activation [2]: -30.3% (inactive)

SMILES: CN1CCN(c2nc(-c3ccccn3)nnc2-c2ccccc2)CC1
- AC40 [1]: 25 µM

SMILES: c1ccc(-c2nnc(-c3ccccn3)nc2N2CCC(N3CCOCC3)CC2)cc1
- AC40 [1]: 21 µM

SMILES: Cc1ccc(Nc2nc(-c3ccccn3)nnc2-c2ccccc2)cn1
- AC40 [1]: 24.3 µM

SMILES: Cn1c(-c2ccccc2)cnc1NC(=O)c1cc(-c2ccccc2)on1
- activation [2]: 6.19% (inactive)

SMILES: c1ccc(-c2nnc(Nc3nc(-c4ccccn4)nnc3-c3ccccc3)s2)cc1
- AC40 [1]: > 38 µM (inactive)

SMILES: c1ccc(-c2nnc(-c3ccccn3)nc2NCC2CCOCC2)cc1
- activation [2]: 137% (inactive)

SMILES: c1ccc(-c2nnc(-c3ccccn3)nc2NCCN2CCOCC2)cc1
- AC40 [1]: 19.4 µM

SMILES: O=C(Nc1ncc2ccccc2n1)c1cc(-c2ccccc2)on1
- AC40 [1]: > 38 µM (inactive)

SMILES: O=C(NCCCN1CCOCC1)c1cc(-c2ccccc2)on1
- AC40 [1]: 10.3 µM

SMILES: c1ccc(-c2nnc(-c3ccccn3)nc2NCC2CC2)cc1
- AC40 [1]: 24 µM

SMILES: Cc1cccc(CNc2nc(-c3ccccn3)nnc2-c2ccccc2)c1
- AC40 [1]: 8.97 µM

SMILES: O=C(NC1Cc2ccccc2C1)c1cc(-c2ccccc2)on1
- AC40 [1]: > 38 µM (inactive)

SMILES: Cc1ccc(CNc2nc(-c3ccccn3)nnc2-c2ccccc2)cc1
- AC40 [1]: 11.4 µM

SMILES: N#CC1(c2ccccc2)CCN(Cc2ccc(O)c3ncccc23)CC1
- activation [2]: -19.9% (inactive)

SMILES: Cc1cccc(NC(=O)c2cc(-c3ccccc3)on2)n1
- AC40 [1]: > 38 µM (inactive)

SMILES: c1ccc(-c2nnc(-c3ccccn3)nc2NCCc2ccccn2)cc1
- AC40 [1]: 24.3 µM

SMILES: OCC1CCN(c2nc(-c3ccccn3)nnc2-c2ccccc2)CC1
- activation [2]: 37.3% (inactive)

SMILES: O=C(NCC1CC1)c1cc(-c2ccccc2)on1
- AC40 [1]: 3.19 µM

SMILES: O=C(c1cc(-c2ccccc2)on1)N1CCC(N2CCCC2)CC1
- activation [2]: -1.29% (inactive)

SMILES: O=C(NCCCO)c1cc(-c2ccccc2)on1
- AC40 [1]: 5.66 µM

SMILES: Oc1ccc(CN2CCc3ccccc3C2)c2cccnc12
- activation [2]: -30.4% (inactive)

SMILES: COc1cccc(CNc2nc(-c3ccccn3)nnc2-c2ccccc2)c1
- AC40 [1]: 10.7 µM
